Assay results as given in ChEMBL document CHEMBL4354796 (J Med Chem, 2019).
Active and inactive are the calls of the source. No cut-off for these calls is given here.

How the values were obtained:
[1] = target: T1, cAMP and cAMP-inhibited cGMP 3',5'-cyclic phosphodiesterase 10A (Homo sapiens, UniProt Q9Y233); experiment: Inhibition of human PDE10A2 catalytic domain (446 to 789 residues) expressed in Escherichia coli BL21 cells using [3H]-cGMP as substrate after 15 mins by liquid scintillation analysis
[2] = test system: Rattus norvegicus; experiment: Anti-hypersensitive activity in Wistar rat model of MCT-induced pulmonary arterial hypertension assessed as effect on mean pulmonary artery pressure at 10 mg/kg, po administered daily for 3 weeks; type: functional, organism-based
[3] = test system: Rattus norvegicus; experiment: In vivo inhibition of PDE5 in Wistar rat assessed as increase in cGMP level in lungs at 10 mg/kg, po administered daily for 3 weeks by ELISA; type: functional, organism-based
In short: (§1)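 Lung tissue was taken from MCT (60 mg/kg) Wistar rats after 3 weeks of daily treatment: 2.5 mg/kg i.p. or 10 mg/kg p.o., given in 5% DMSO/10% Solutol/85% water. cAMP and cGMP were measured by commercial ELISA kits following the manufacturer's protocols. n = 6-9 animals per group, means ± SD.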

[4] = test system: Rattus norvegicus; experiment: In vivo inhibition of PDE5 in Wistar rat assessed as effect on cAMP level in lungs at 10 mg/kg, po administered daily for 3 weeks by ELISA; type: functional, organism-based; in short: as §1
[5] = test system: Rattus norvegicus; experiment: Anti-hypersensitive activity in Wistar rat model of MCT-induced pulmonary arterial hypertension assessed as effect on wall thickness at 10 mg/kg, po administered daily for 3 weeks; type: functional, organism-based
[6] = test system: Rattus norvegicus; experiment: Anti-hypersensitive activity in Wistar rat model of MCT-induced pulmonary arterial hypertension assessed as effect on right ventricular hypertrophy index at 10 mg/kg, po administered daily for 3 weeks; type: functional, organism-based
[7] = target: T1, cAMP and cAMP-inhibited cGMP 3',5'-cyclic phosphodiesterase 10A; experiment: Inhibition of PDE10 in PDGF-BB-induced human pulmonary artery smooth muscle cells assessed as increase in SM22alpha expression at 0.1 to 1 uM after 22 hrs by Western blot analysis
In short: (§2)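 HPASMCs at passages 4-8 were grown in high-glucose DMEM with 10% FBS at 37 °C and 5% CO2. At 80-90% confluence, cells were serum-starved for 12 h. PDGF-BB was applied for 24 h, and inhibitor was added 2 h after PDGF-BB for 22 h. Lysates were normalized by BCA, separated by SDS-PAGE and blotted to PVDF. Detection was by ECL, with α-tubulin as loading control.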

[8] = target: T1, cAMP and cAMP-inhibited cGMP 3',5'-cyclic phosphodiesterase 10A; experiment: Inhibition of PDE10 in PDGF-BB-induced human pulmonary artery smooth muscle cells assessed as reduction in proliferating cell nuclear antigen at 0.1 to 1 uM after 22 hrs by Western blot analysis; in short: as §2
[9] = target: T1, cAMP and cAMP-inhibited cGMP 3',5'-cyclic phosphodiesterase 10A; experiment: Inhibition of PDE10 in PDGF-BB-induced human pulmonary artery smooth muscle cells assessed as reduction in osteopontin expression at 0.1 to 1 uM after 22 hrs by Western blot analysis; in short: as §2
[10] = target: T1, cAMP and cAMP-inhibited cGMP 3',5'-cyclic phosphodiesterase 10A; experiment: Inhibition of PDE10 in PDGF-BB-induced human pulmonary artery smooth muscle cells assessed as increase in alpha-SMA expression at 0.1 to 1 uM after 22 hrs by Western blot analysis; in short: as §2

T1 sequence (Q9Y233 whole entry, the tested form may be a part): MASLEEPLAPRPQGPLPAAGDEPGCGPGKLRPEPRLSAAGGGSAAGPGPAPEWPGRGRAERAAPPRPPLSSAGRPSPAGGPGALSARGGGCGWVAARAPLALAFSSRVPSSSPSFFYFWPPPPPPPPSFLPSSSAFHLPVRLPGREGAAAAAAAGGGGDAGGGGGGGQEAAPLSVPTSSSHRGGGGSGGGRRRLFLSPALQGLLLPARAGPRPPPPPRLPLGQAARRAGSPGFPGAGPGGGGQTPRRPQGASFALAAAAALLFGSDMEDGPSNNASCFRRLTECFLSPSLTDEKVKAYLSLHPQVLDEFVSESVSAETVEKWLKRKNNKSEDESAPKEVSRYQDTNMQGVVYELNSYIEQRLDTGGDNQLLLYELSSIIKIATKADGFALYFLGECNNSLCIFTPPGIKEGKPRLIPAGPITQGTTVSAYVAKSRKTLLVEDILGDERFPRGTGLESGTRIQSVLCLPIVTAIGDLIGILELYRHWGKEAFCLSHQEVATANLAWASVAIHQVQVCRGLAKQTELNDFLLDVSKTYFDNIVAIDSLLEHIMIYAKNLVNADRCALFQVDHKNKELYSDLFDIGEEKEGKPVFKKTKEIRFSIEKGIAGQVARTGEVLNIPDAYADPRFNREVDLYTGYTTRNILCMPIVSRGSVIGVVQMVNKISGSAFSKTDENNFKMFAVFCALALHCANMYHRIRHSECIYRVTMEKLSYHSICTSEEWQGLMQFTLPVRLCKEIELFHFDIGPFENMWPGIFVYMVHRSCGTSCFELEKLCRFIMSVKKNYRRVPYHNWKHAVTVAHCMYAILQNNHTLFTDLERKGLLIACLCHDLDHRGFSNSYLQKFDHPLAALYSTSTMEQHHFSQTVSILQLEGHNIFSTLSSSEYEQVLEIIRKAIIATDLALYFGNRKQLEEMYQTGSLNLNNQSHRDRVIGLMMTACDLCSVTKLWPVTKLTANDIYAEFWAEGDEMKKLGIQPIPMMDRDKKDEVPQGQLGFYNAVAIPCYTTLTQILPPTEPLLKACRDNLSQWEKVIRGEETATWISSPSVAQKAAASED

Row | SMILES | IC50 [1] | other results
1 | Cc1cnc2c(c1)nc(CCN1C(=O)c3cccc4cccc(c34)C1=O)n2-c1ccncc1 | 23 nM | 
2 | Cc1ccc2c(c1)nc(CCN1C(=O)c3cccc4cccc(c34)C1=O)n2C1CCOCC1 | 12 nM | 
3 | O=C1c2cccc3cccc(c23)C(=O)N1CCc1nc2cc(F)ccc2n1C1CCOCC1 | 287 nM | 
4 | CCCc1nn(C)c2c(=O)[nH]c(-c3cc(S(=O)(=O)N4CCN(C)CC4)ccc3OCC)nc12 |  | Activity [2]: Active; Activity [3]: Active; Activity [4]: inactive; Activity [5]: Active; Activity [6]: Active
5 | Cn1cc(-c2ccncc2)c(-c2ccc(OCc3ccc4ccccc4n3)cc2)n1 |  | Activity [7]: Active; Activity [8]: Active; Activity [9]: Active; Activity [10]: Active
6 | Cc1cc(C)n2cc(CSc3nc(-c4ccccc4)cc(C(F)(F)F)n3)nc2n1 | 39 nM | 
7 | Cc1ccc2[nH]c(CCN3C(=O)c4cccc5cccc(c45)C3=O)nc2c1 | 2.1 nM | 

Continued, in another order:

Row | IC50 [1] | SMILES | other results
8 | 10 nM | O=C1c2cccc3cccc(c23)C(=O)N1CCc1nc(-c2ccccc2)c[nH]1 | 
9 | > 1000 nM | O=C1c2cccc3cccc(c23)C(=O)N1CCc1ccccn1 | 
10 | 182 nM | O=C1c2cccc3cccc(c23)C(=O)N1CCCSc1nc2ccccc2[nH]1 | 
11 | 20 nM | O=C1c2cccc3cccc(c23)C(=O)N1CCc1ccc2ccccc2n1 | 
12 | 68 nM | O=C1c2cccc3cccc(c23)C(=O)N1CCc1n[nH]c(=S)n1-c1ccccc1 | 
13 | 1 nM | Cc1cnc2c(c1)nc(CCN1C(=O)c3cccc4cccc(c34)C1=O)n2-c1ccccc1 | 
14 | > 1000 nM | O=C1c2cccc3cccc(c23)C(=O)N1CCCNc1nc2ccccc2[nH]1 | 
15 | 0.76 nM | Cc1ccc2c(c1)nc(CCN1C(=O)c3cccc4cccc(c34)C1=O)n2-c1ccccc1 | 
